What is called AUC(0-t) is exposure summed from dosing to a finite time, without extrapolation to infinity. The term half-life denotes how long it takes for the measured level to halve. The term MRT inf denotes a mean duration of stay, worked out from the concentration-time curve. For orientation: Cmax means the maximum level reached in the sampled fluid or tissue. In general, AUC(0-inf) refers to the area under the concentration-time curve extrapolated to infinity. By inhibition is commonly meant the change of the read-out against control, counted positive when it falls. Broadly, the pEC50 is the negative decadic logarithm of the EC50, by convention in mol/L. In general, CC50 refers to the concentration that lowers cell viability or growth by half. One may read the MRT as the average time that molecules of a dose stay in the body. One may read the AUC as the area under the concentration-time curve, a measure of exposure. For orientation: solubility means the dissolved amount per volume that the medium holds.

The text below walks through data of ChEMBL document CHEMBL5360580 (Eur J Med Chem, 2023).

pEC50: −log10 of the molar value.

Data set [1] can be described thus: AUClast in ICR mouse at 2.5 mg/kg, iv measured upto 24 hrs by LC-MS/MS analysis. The class given is ADME, organism-based. Set-up: dose 2.5 mg/kg, time < 24 hrs, route iv. The following applies: ICR, in vivo. The procedure, abridged: (§1)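 Male-unspecified ICR (CD-1) mice, N = 3 per group, were fasted 12 h. Compound in DMSO/0.5% HMPC (5/95, v/v) was given orally at 30 mg/kg or intravenously at 2.5 mg/kg. Femoral-vein blood was drawn at 0.25, 0.5, 1, 2, 4, 8 and 24 h, and serum analyte levels were measured by LC-MS/MS.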

Data set [2] is described as follows: Half life in ICR mouse at 2.5 mg/kg, iv measured upto 24 hrs by LC-MS/MS analysis. The class given is ADME, organism-based. The following applies: ICR, in vivo. The procedure, abridged: as §1
Data set [3] is described as follows: Observed MRT (0 to infinity) in ICR mouse at 2.5 mg/kg, iv measured upto 24 hrs by LC-MS/MS analysis. In kind it is ADME, organism-based. The following applies: ICR, in vivo. The method in brief:
as §1

The nature of data set [4]: Cmax in ICR mouse at 2.5 mg/kg, iv measured upto 24 hrs by LC-MS/MS analysis. In kind it is ADME, organism-based. Set-up: dose 2.5 mg/kg, time < 24 hrs, route iv. The following applies: in vivo. The method in brief: as §1
Data set [5] can be described thus: Observed AUC (0 to infinity) in ICR mouse at 2.5 mg/kg, iv measured upto 24 hrs by LC-MS/MS analysis. The conditions noted are these: ICR, in vivo. Set-up: dose 2.5 mg/kg, time < 24 hrs, route iv. The class given is ADME, organism-based. The procedure, abridged:
as §1

The test system of data set [6] is SARS-CoV-2. As to the kind of experiment: Antiviral activity against SARS-CoV-2 infected in African green monkey Vero E6 cells assessed as inhibition of viral replication at 1 uM incubated for 24 hrs by IFA assay relative to control. The class given is functional. The conditions noted are these: Severe acute respiratory syndrome coronavirus 2, Vero C1008.
Data set [7] relates to SARS-CoV-2. Kind of data set: Antiviral activity against SARS-CoV-2 infected in African green monkey Vero E6 cells assessed as inhibition of viral replication incubated for 24 hrs by IFA assay. The class given is functional, organism-based. The conditions noted are these: Severe acute respiratory syndrome coronavirus 2, Vero C1008, 24 h.
A further data set concerns Vero C1008. As to the kind of experiment: Cytotoxicity against African green monkey Vero E6 cells assessed as reduction in cell viability measured after 48 hrs by CCK-8 assay. In kind it is toxicity, cell-based. The following applies: chlorocebus sabaeus, vero c1008, 48 h.
Data set [8] in a line: Selectivity index, ratio of CC50 for cytotoxicity against African green monkey Vero E6 to EC50 for antiviral activity against SARS-CoV-2 infected in African green monkey Vero E6 cells. In kind it is toxicity, cell-based, Vero C1008. The conditions noted are these: read-out: Ratio CC50/EC50.
Data set [9] in a line: Prodrug conversion in ICR mouse plasma assessed as half life of compound 5-chloro-4-fluoro-2-hydroxy-N-(4-(trifluoromethoxy)phenyl)benzamide at 30 mg/kg, po and 2.5 mg/kg, iv measured upto 24 hrs by LC-MS/MS analysis. The conditions noted are these: in vivo. The class given is ADME, organism-based. The method in brief:
(§2)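 Prodrugs were given to fasted ICR (CD-1) mice (N = 3) in DMSO/0.5% HMPC (5/95), at 30 mg/kg po or 2.5 mg/kg iv. Serum from femoral-vein blood taken 0.25–24 h was analysed by LC-MS/MS for the released parent compound, with mole correction applied to the parameters.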

Data set [10] is described as follows: Prodrug conversion in ICR mouse plasma assessed as oral bioavailability of compound 5-chloro-4-fluoro-2-hydroxy-N-(4-(trifluoromethoxy)phenyl)benzamide at 30 mg/kg measured upto 24 hrs by LC-MS/MS analysis. The class given is ADME, organism-based. The following applies: in vivo. The method in brief:
as §2

Data set [11] is described as follows: Prodrug conversion in ICR mouse plasma assessed as Observed MRT (0 to infinity) of compound 5-chloro-4-fluoro-2-hydroxy-N-(4-(trifluoromethoxy)phenyl)benzamide at 30 mg/kg, po and 2.5 mg/kg, iv measured upto 24 hrs by LC-MS/MS analysis. The following applies: in vivo. The class given is ADME, organism-based. The procedure, abridged:
as §2

Data set [12] is described as follows: Prodrug conversion in ICR mouse plasma assessed as AUClast of compound 5-chloro-4-fluoro-2-hydroxy-N-(4-(trifluoromethoxy)phenyl)benzamide at 30 mg/kg, po and 2.5 mg/kg, iv measured upto 24 hrs by LC-MS/MS analysis. The class given is ADME, organism-based. Set-up: dose 30 mg/kg, time < 24 hrs, route po. The following applies: in vivo. The method in brief: as §2

Data set [13] in a line: Prodrug conversion in ICR mouse plasma assessed as Observed AUC (0 to infinity) of compound 5-chloro-4-fluoro-2-hydroxy-N-(4-(trifluoromethoxy)phenyl)benzamide at 30 mg/kg, po and 2.5 mg/kg, iv measured upto 24 hrs by LC-MS/MS analysis. In kind it is ADME, organism-based. Set-up: time < 24 hrs, dose 30 mg/kg, route po. The following applies: in vivo. The method in brief: as §2

Data set [14] in a line: Aqueous solubility of compound at 0.5 mg/mL in presence of acetonitrile by HPLC analysis. In kind it is physicochemical. The conditions noted are these: buffer. The procedure, abridged:
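Compound was suspended in water, vortexed vigorously and filtered through a 0.22 μm membrane. The filtrate was diluted 2-fold with 80% acetonitrile and analysed by reversed-phase amide HPLC. Concentration was read against a standard curve prepared from a 0.5 mg/mL solution in 80% acetonitrile. Single determination.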

Data set [15] is described as follows: Prodrug conversion in ICR mouse plasma assessed as Cmax of compound 5-chloro-4-fluoro-2-hydroxy-N-(4-(trifluoromethoxy)phenyl)benzamide at 30 mg/kg, po and 2.5 mg/kg, iv measured upto 24 hrs by LC-MS/MS analysis. The class given is ADME, organism-based. Set-up: time < 24 hrs, dose 30 mg/kg, route po. The following applies: in vivo. The procedure, abridged: as §2

Regarding `C[C@H](N)C(=O)Oc1cc(F)c(Cl)cc1C(=O)Nc1ccc(OC(F)(F)F)cc1.Cl`, the AUC(0-t) at 24 h in [1] came to 6670 ng·h/mL. In data set [2], this compound showed a half-life of 2.92 h. Further, the MRT inf in data set [3] was 5.02 h. For the same compound, in data set [4], the highest concentration (Cmax) is 3360 ng/mL. The compound further displayed an AUC(0-inf) in data set [5] of 6700 ng·h/mL.
Turning to `O=C(Nc1ccc(C(F)(F)F)cc1)c1ccccc1O`, the inhibition at 1 µM in the data set on SARS-CoV-2 [6] was below 10%.
Still for that read-out and setting: the figure for `Oc1ccc(Cl)cc1-c1nnc(-c2ccc(C(F)(F)F)cc2)[nH]1` is below 10%.
In the case of `O=C(Nc1ccc(C(F)(F)F)c(Cl)c1)c1cc(Cl)c(F)cc1O`, in the data set with SARS-CoV-2 [6], the inhibition at 1 µM was found to be 95%. Also, the pEC50 with SARS-CoV-2 [7] is 5.57. Moreover, the CC50 in the data set on Vero C1008 came out at 4520 nM. For the same compound, in [8], the selectivity ratio is 1.69.
In the case of `O=C(Nc1ccc(C(F)(F)F)cc1Cl)c1cc(Cl)ccc1O`, the inhibition at 1 µM in the data set on SARS-CoV-2 [6] was determined as 79%.
With `CC(=O)c1cc(Cl)cc(C(=O)Nc2ccc(C(F)(F)F)cc2)c1O`, the inhibition at 1 µM in the data set with SARS-CoV-2 [6] was found to be 50%.
With `CC(=O)Nc1ccc(NC(=O)c2cc(Cl)ccc2O)c(Cl)c1`, the inhibition at 1 µM with SARS-CoV-2 [6] was below 10%.
For `COc1ccc(Cl)cc1C(=O)Nc1ccc(C(F)(F)F)cc1`, in the data set on SARS-CoV-2 [6], the inhibition at 1 µM is below 10%.
For `CC(C)C(=O)Oc1cc(F)c(Cl)cc1C(=O)Nc1ccc(OC(F)(F)F)cc1`, in data set [9], the t1/2 came to 3.03 h. Moreover, in data set [10], the F is recorded as 39.75%. The mean residence time (MRT) in data set [11] was 5.52 h. Besides, the AUClast in data set [12] turned out to be 17393 ng·h/mL. The AUC in [13] was 17551 ng·h/mL. Also, the solubility in data set [14] is 0.53 µg/mL. In [15], the highest concentration (Cmax) was 5175 ng/mL.
Take `O=C(NCc1ccc(C(F)(F)F)cc1)c1cc(Cl)ccc1O`: in the data set with SARS-CoV-2 [6], the inhibition at 1 µM was 55%.
For the compound `O=C(Nc1ccc(SC(F)(F)F)cc1)c1cc(Cl)c(F)cc1O`, the inhibition at 1 µM in the data set on SARS-CoV-2 [6] was found to be 87%. Also, in the data set on SARS-CoV-2 [7], the pEC50 is 5.79. Also, the cytotoxic concentration (CC50) with Vero C1008 was determined as 2630 nM. Besides, in data set [8], the selectivity ratio was 1.63.
Turning to `O=C(Nc1ccc(OC(F)(F)F)cc1)c1cc(Cl)ccc1O`, the inhibition at 1 µM in the data set with SARS-CoV-2 [6] turned out to be 55%.
Still for that read-out and setting: the figure for `Oc1ccc(Cl)cc1-c1nnc(-c2ccc(C(F)(F)F)cc2)o1` is below 10%.
